Experimental data reported in ChEMBL document CHEMBL2057137, “Lead optimization studies on FimH antagonists: discovery of potent and orally bioavailable ortho-substituted biphenyl mannosides” (J Med Chem, 2012).

Key:
[1] = system: Escherichia coli; assay: Inhibition of Escherichia coli FimH-mediated hemagglutinination of human red blood cells assessed as drug level required for > 90% inhibition of hemagglutinination after 30 mins by hemagglutinination inhibition assay
[2] = system: Escherichia coli; assay: Antibacterial activity against Escherichia coli K-12 ATCC 25404 assessed as inhibition of biofilm formation after 2 hrs by confocal laser microscopic analysis; assay type: functional, organism-based; conditions: for IC50: Escherichia coli, K-12 ATCC 25404, 2 h
[3] = Binding affinity to biotinylated Escherichia coli FimH-lectin domain after 30 mins by biolayer interferometry method
Outline: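 FimH lectin domain biotinylated 1:1, loaded at 50μg/ml in HBS (20mM HEPES pH 7.5, 150mM NaCl) onto streptavidin tips, biocytin-blocked. Compound applied as 7 twofold dilutions in HBS for 10 min association, then 30 min dissociation, 30°C with shaking. Referenced to biocytin-blocked pins for drift and nonspecific binding. Kd from global kinetic fitting.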

[4] = system: Escherichia coli; assay: Binding affinity to […] Escherichia coli FimH-lectine domain assessed as melting temperature at 100 uM by differential scanning fluorometric assay
Outline: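 Untagged FimH lectin domain (residues 1–158 of UPEC J96 FimH), 5 µg in a 50 µl reaction of HBS (20mM HEPES pH 7.5, 150mM NaCl). Compound at 100µM final, diluted from DMSO stocks, with SYPRO Orange at 5X final. Controls were FimH alone plus 0.2% DMSO. Melt curve ran from 20–90°C in 0.5 °C steps of 15 s each, with fluorescence read on the HEX channel.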

[5] = Effective permeability of the compound by PAMPA assay; assay type: ADME; parameters: unit not given here
[6] = system: Mus musculus; assay: Ratio of drug uptake in mouse urine to plasma at 50 mg/kg, po measured after 6 hrs; conditions: in vivo
[7] = system: Mus musculus; assay: Stability in mouse urinary tract infection model assessed as hydrolysis of glycosidic bond at 10 to 200 mg/kg, po; assay type: ADME, organism-based, Urine; parameters: dose 10-200 mg/kg, route oral; conditions: in vivo
Outline: (§1)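 Oral dosing in mice. Urine and plasma compound levels quantified by LC-MS/MS in selected reaction monitoring mode. The phenolic biphenyl hydrolysis product (R group) in urine was monitored at transition 285/254.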

[8] = Drug metabolism in mouse urine assessed as formation of phenolic biphenyl metabolite at 10 to 200 mg/kg, po; assay type: ADME, organism-based; parameters: dose 10-200 mg/kg, route oral; conditions: in vivo; outline: as §1
[9] = Plasma concentration in mouse at 100 mg/kg, po measured after 6 hrs; assay type: ADME, organism-based; parameters: dose 100 mg/kg, route oral; outline: as §1
[10] = Drug level in mouse urine at 100 mg/kg, po measured after 6 hrs; assay type: ADME, organism-based; parameters: dose 100 mg/kg, route oral; conditions: read-out: Drug uptake; outline: as §1
[11] = Plasma concentration in mouse at 50 mg/kg, po measured after 6 hrs; assay type: ADME, organism-based; parameters: dose 50 mg/kg, route oral
Outline: (§2)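 Oral dosing in mice at 50 mg/kg. Plasma and urine sampled at 30 min and 1, 2, 3, 4, 6 h after dosing. Compound quantified by LC-MS/MS in selected reaction monitoring mode.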

[12] = Drug level in mouse urine at 50 mg/kg, po measured after 6 hrs; assay type: ADME, organism-based; parameters: dose 50 mg/kg, route oral; conditions: read-out: Drug uptake; outline: as §2

OC[C@H]1O[C@H](Oc2ccc(-c3cccc4cnccc34)cc2)[C@@H](O)[C@@H](O)[C@@H]1O
EC>90 [1]: 0.25 µM

COC(=O)c1cccc(-c2ccc(O[C@H]3O[C@H](CO)[C@@H](O)[C@H](O)[C@@H]3O)c(OC)c2)c1
EC>90 [1]: 0.19 µM | IC50 [2]: 890 nM

COC(=O)c1cc(O[C@H]2O[C@H](CO)[C@@H](O)[C@H](O)[C@@H]2O)cc(C(=O)OC)c1
Kd [3]: 3.45 nM | Tm [4]: 73.2 °C

CNC(=O)c1cc(C(=O)NC)cc(-c2ccc(O[C@H]3O[C@H](CO)[C@@H](O)[C@H](O)[C@@H]3O)c(C)c2)c1
log Pe [5]: -8.46 | EC>90 [1]: 0.016 µM | Ratio [6]: 10 | IC50 [2]: 73 nM | Tm [4]: 75.8 °C

COC(=O)c1ccc(-c2ccc(O[C@H]3O[C@H](CO)[C@@H](O)[C@H](O)[C@@H]3O)cc2)cc1
Kd [3]: 3.99 nM

CNC(=O)c1cc(C(=O)NC)cc(-c2ccc(O[C@H]3O[C@H](CO)[C@@H](O)[C@H](O)[C@@H]3O)cc2)c1
Stability [7]: Unstable | log Pe [5]: -4.51 | Drug metabolism [8]: Active | Ratio [6]: 10 | Kd [3]: 0.14 nM | MED [2]: 0.74 µM | IC50 [2]: 740 nM | concentration at 6 h [9]: 10 nM | concentration at 6 h [10]: 4850 nM | Tm [4]: 74.4 °C

CN1CCN(C(=O)c2cccc(-c3ccc(O[C@H]4O[C@H](CO)[C@@H](O)[C@H](O)[C@@H]4O)cc3)c2)CC1
EC>90 [1]: 4 µM

OC[C@H]1O[C@H](Oc2ccccc2)[C@@H](O)[C@@H](O)[C@@H]1O
EC>90 [1]: 30 µM | Tm [4]: 68.9 °C

CNC(=O)c1cccc(-c2ccc(O[C@H]3O[C@H](CO)[C@@H](O)[C@H](O)[C@@H]3O)c(C)c2)c1
log Pe [5]: -3.89 | concentration at 6 h [11]: 100 nM | EC>90 [1]: 0.06 µM | Ratio [6]: 10 | concentration at 6 h [12]: 4370 nM | IC50 [2]: 160 nM | Tm [4]: 74.5 °C

COC(=O)c1cc(C(=O)OC)cc(-c2ccc(O[C@H]3O[C@H](CO)[C@@H](O)[C@H](O)[C@@H]3O)cc2)c1
Tm [4]: 72.5 °C

COC(=O)c1cccc(-c2ccc(O[C@H]3O[C@H](CO)[C@@H](O)[C@H](O)[C@@H]3O)c(Cl)c2)c1
log Pe [5]: -4.29 | EC>90 [1]: 0.03 µM | IC50 [2]: 260 nM

COc1cccc(-c2ccc(O[C@H]3O[C@H](CO)[C@@H](O)[C@H](O)[C@@H]3O)cc2)c1
Kd [3]: 1.25 nM | Tm [4]: 71.8 °C

O=C(Nc1ccncc1)c1cccc(-c2ccc(O[C@H]3O[C@H](CO)[C@@H](O)[C@H](O)[C@@H]3O)cc2)c1
EC>90 [1]: 0.25 µM

COC(=O)c1sc(-c2ccc(O[C@H]3O[C@H](CO)[C@@H](O)[C@H](O)[C@@H]3O)cc2)cc1NC(N)=O
EC>90 [1]: 0.02 µM

NCCNC(=O)c1cccc(-c2ccc(O[C@H]3O[C@H](CO)[C@@H](O)[C@H](O)[C@@H]3O)cc2)c1
EC>90 [1]: 3 µM

O=C(c1cccc(-c2ccc(O[C@H]3O[C@H](CO)[C@@H](O)[C@H](O)[C@@H]3O)cc2)c1)N1CCNCC1
EC>90 [1]: 4 µM

CC(=O)Nc1cccc(-c2ccc(O[C@H]3O[C@H](CO)[C@@H](O)[C@H](O)[C@@H]3O)cc2)c1
Kd [3]: 1.14 nM | Tm [4]: 72.3 °C

COC(=O)c1cc(-c2ccc(O[C@H]3O[C@H](CO)[C@@H](O)[C@H](O)[C@@H]3O)cc2)ccn1
EC>90 [1]: 0.5 µM | Tm [4]: 73.7 °C

COC(=O)c1ccc(-c2ccc(O[C@H]3O[C@H](CO)[C@@H](O)[C@H](O)[C@@H]3O)cc2)s1
EC>90 [1]: 1 µM

COc1ccccc1-c1ccc(O[C@H]2O[C@H](CO)[C@@H](O)[C@H](O)[C@@H]2O)cc1
Tm [4]: 70.7 °C

COC(=O)c1cccc(O[C@H]2O[C@H](CO)[C@@H](O)[C@H](O)[C@@H]2O)c1
Tm [4]: 70.8 °C

OC[C@H]1O[C@H](Oc2ccc(-c3cccc(C(F)(F)F)c3)cc2)[C@@H](O)[C@@H](O)[C@@H]1O
Kd [3]: 1.56 nM | Tm [4]: 68.3 °C

O=C(NCCO)c1cccc(-c2ccc(O[C@H]3O[C@H](CO)[C@@H](O)[C@H](O)[C@@H]3O)cc2)c1
EC>90 [1]: 0.5 µM

COC(=O)c1cccc(-c2ccc(O[C@H]3O[C@H](CO)[C@@H](O)[C@H](O)[C@@H]3O)cc2C(=O)OC)c1
log Pe [5]: -4.08 | EC>90 [1]: 1 µM

CNS(=O)(=O)c1cccc(-c2ccc(O[C@H]3O[C@H](CO)[C@@H](O)[C@H](O)[C@@H]3O)cc2)c1
Kd [3]: 0.49 nM | Tm [4]: 72 °C

O=C(Nc1cccnc1)c1cccc(-c2ccc(O[C@H]3O[C@H](CO)[C@@H](O)[C@H](O)[C@@H]3O)cc2)c1
EC>90 [1]: 0.37 µM | Tm [4]: 72.5 °C

NC(=O)c1cccc(-c2ccc(O[C@H]3O[C@H](CO)[C@@H](O)[C@H](O)[C@@H]3O)cc2)c1
Kd [3]: 1 nM | Tm [4]: 71.7 °C

OC[C@H]1O[C@H](Oc2ccc(-c3ccccc3)cc2)[C@@H](O)[C@@H](O)[C@@H]1O
Kd [3]: 3 nM | Tm [4]: 71.2 °C

O=C(O)c1cccc(-c2ccc(O[C@H]3O[C@H](CO)[C@@H](O)[C@H](O)[C@@H]3O)cc2)c1
Kd [3]: 2.21 nM | Tm [4]: 70.9 °C

OC[C@H]1O[C@H](Oc2ccc3ccccc3c2)[C@@H](O)[C@@H](O)[C@@H]1O
Kd [3]: 2.72 nM | Tm [4]: 70.8 °C

O=c1[nH]ccc2ccc(-c3ccc(O[C@H]4O[C@H](CO)[C@@H](O)[C@H](O)[C@@H]4O)cc3)cc12
EC>90 [1]: 0.1 µM

CNC(=O)c1cc(C(=O)NC)cc(-c2ccc(O[C@H]3O[C@H](CO)[C@@H](O)[C@H](O)[C@@H]3O)c(C(F)(F)F)c2)c1
log Pe [5]: -6.27 | concentration at 6 h [11]: 40 nM | EC>90 [1]: 0.008 µM | Ratio [6]: 10 | concentration at 6 h [12]: 890 nM | IC50 [2]: 43 nM | Tm [4]: 76.2 °C

CNC(=O)c1cccc(-c2ccc(O[C@H]3O[C@H](CO)[C@@H](O)[C@H](O)[C@@H]3O)c(C(F)(F)F)c2)c1
EC>90 [1]: 0.03 µM | Ratio [6]: 10 | IC50 [2]: 130 nM | Tm [4]: 72.3 °C

COC(=O)c1cccc(-c2ccc(O[C@H]3O[C@H](CO)[C@@H](O)[C@H](O)[C@@H]3O)c(C)c2)c1
EC>90 [1]: 0.12 µM | IC50 [2]: 330 nM

O=C(O)c1cc(C(=O)O)cc(-c2ccc(O[C@H]3O[C@H](CO)[C@@H](O)[C@H](O)[C@@H]3O)cc2)c1
Kd [3]: 14.5 nM | Tm [4]: 72.4 °C

COC(=O)c1cccc(-c2ccc(O[C@H]3O[C@H](CO)[C@@H](O)[C@H](O)[C@@H]3O)cc2)c1
log Pe [5]: -5.42 | Kd [3]: 0.08 nM | IC50 [2]: 940 nM | Tm [4]: 73.4 °C

CNC(=O)c1cccc(-c2ccc(O[C@H]3O[C@H](CO)[C@@H](O)[C@H](O)[C@@H]3O)cc2)c1
EC>90 [1]: 0.5 µM | IC50 [2]: 1350 nM | Tm [4]: 73.4 °C

CNC(=O)c1cccc(-c2ccc(O[C@H]3O[C@H](CO)[C@@H](O)[C@H](O)[C@@H]3O)c(Cl)c2)c1
EC>90 [1]: 0.12 µM | Ratio [6]: 10 | IC50 [2]: 520 nM

OCc1cccc(-c2ccc(O[C@H]3O[C@H](CO)[C@@H](O)[C@H](O)[C@@H]3O)cc2)c1
Kd [3]: 2.61 nM | Tm [4]: 71.2 °C

COC(=O)c1cccc(-c2ccc(O[C@H]3O[C@H](CO)[C@@H](O)[C@H](O)[C@@H]3O)c(C(F)(F)F)c2)c1
log Pe [5]: -3.91 | EC>90 [1]: 0.03 µM | IC50 [2]: 170 nM

OC[C@H]1O[C@H](OCc2ccccc2)[C@@H](O)[C@@H](O)[C@@H]1O
Kd [3]: 43.7 nM

COC(=O)c1cncc(-c2ccc(O[C@H]3O[C@H](CO)[C@@H](O)[C@H](O)[C@@H]3O)cc2)c1
EC>90 [1]: 0.19 µM

CS(=O)(=O)Nc1cccc(-c2ccc(O[C@H]3O[C@H](CO)[C@@H](O)[C@H](O)[C@@H]3O)cc2)c1
Kd [3]: 2 nM | Tm [4]: 70.9 °C

COC(=O)c1cccc(-c2ccc(O[C@H]3O[C@H](CO)[C@@H](O)[C@H](O)[C@@H]3O)c(F)c2)c1
EC>90 [1]: 0.75 µM

OC[C@H]1O[C@H](Oc2ccc(-c3ccc4ncncc4c3)cc2)[C@@H](O)[C@@H](O)[C@@H]1O
EC>90 [1]: 0.38 µM

OC[C@H]1O[C@H](Oc2ccc(-c3ccc4ccncc4c3)cc2)[C@@H](O)[C@@H](O)[C@@H]1O
EC>90 [1]: 0.75 µM

COC(=O)c1csc(-c2ccc(O[C@H]3O[C@H](CO)[C@@H](O)[C@H](O)[C@@H]3O)cc2)c1
EC>90 [1]: 2 µM

NC(=O)Nc1csc(-c2ccc(O[C@H]3O[C@H](CO)[C@@H](O)[C@H](O)[C@@H]3O)cc2)c1
EC>90 [1]: 1 µM
